Data taken from ChEMBL document CHEMBL3576814, “N (1)-Fluoroalkyltryptophan Analogues: Synthesis and in vitro Study as Potential Substrates for Indoleamine 2,3-Dioxygenase” (ACS Med Chem Lett, 2015).

Assays:
[1] = Retention time of the compound by HPLC analysis; assay type: physicochemical
In short: (§1)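 rhIDO incubation mixtures analysed by HPLC or UPLC, eluting with CH3CN/10 mM ammonium acetate 10/90 or 5/95 (v/v) at 0.7 mL/min. UV detection uses 221 and 284 nm for substrates and 321 or 360 nm for products. Product peaks are collected for mass spectrometry.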

[2] = target: Indoleamine 2,3-dioxygenase 1 (Homo sapiens) (UniProt P14902); assay: Activity of recombinant human IDO assessed as retention time treated with 1-Me-L-Trp by HPLC analysis; in short: as §1
Indoleamine 2,3-dioxygenase 1 (Homo sapiens), sequence (P14902 whole entry, looked up): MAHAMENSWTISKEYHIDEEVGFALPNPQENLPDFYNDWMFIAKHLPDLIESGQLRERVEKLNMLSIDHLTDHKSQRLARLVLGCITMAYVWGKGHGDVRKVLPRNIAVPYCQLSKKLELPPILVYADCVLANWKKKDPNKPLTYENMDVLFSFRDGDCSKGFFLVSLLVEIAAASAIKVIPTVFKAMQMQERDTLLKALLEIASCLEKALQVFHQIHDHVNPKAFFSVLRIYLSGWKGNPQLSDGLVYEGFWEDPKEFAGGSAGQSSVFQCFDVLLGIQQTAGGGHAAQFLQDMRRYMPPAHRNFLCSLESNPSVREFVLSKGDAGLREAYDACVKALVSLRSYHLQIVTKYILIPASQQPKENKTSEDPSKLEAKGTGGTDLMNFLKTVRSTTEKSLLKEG

[3] = target: Indoleamine 2,3-dioxygenase 1 (Homo sapiens) (UniProt P14902); assay: Activity of recombinant human IDO assessed as retention time treated with 1-FETrp by HPLC analysis; in short: as §1
[4] = target: Indoleamine 2,3-dioxygenase 1 (Homo sapiens) (UniProt P14902); assay: Activity of recombinant human IDO assessed as retention time treated with L-Trp by HPLC analysis; in short: as §1
[5] = target: Indoleamine 2,3-dioxygenase 1 (Homo sapiens) (UniProt P14902); assay: Activity of recombinant human IDO assessed as retention time treated with 5-HO-L-Trp by HPLC analysis; in short: as §1
[6] = target: Tryptophan 2,3-dioxygenase (Homo sapiens) (UniProt P48775); assay: Activity of 1 uM recombinant human TDO assessed as substrate consumption at 100 uM at 37 degC at pH 7.5 after 1 hr by HPLC with fluorescence detection method
Tryptophan 2,3-dioxygenase (Homo sapiens), sequence (P48775 whole entry, looked up): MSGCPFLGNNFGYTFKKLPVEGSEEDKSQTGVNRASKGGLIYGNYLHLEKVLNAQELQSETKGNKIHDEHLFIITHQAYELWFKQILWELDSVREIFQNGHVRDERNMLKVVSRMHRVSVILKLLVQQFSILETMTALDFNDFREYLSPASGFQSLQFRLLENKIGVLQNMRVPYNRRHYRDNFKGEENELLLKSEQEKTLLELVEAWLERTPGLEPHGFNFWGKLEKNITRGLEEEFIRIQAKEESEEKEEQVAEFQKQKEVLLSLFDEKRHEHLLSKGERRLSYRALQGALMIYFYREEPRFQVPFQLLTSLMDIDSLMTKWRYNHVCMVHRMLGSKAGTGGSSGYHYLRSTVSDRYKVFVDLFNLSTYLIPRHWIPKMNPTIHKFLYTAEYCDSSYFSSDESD
In short: (§2)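 Recombinant human TDO (1 or 10 μM enzyme) incubated with substrate at 100 μM, 37 °C, pH 7.5, for 1 h. Perchloric acid is then added and the mixture analysed by HPLC with fluorescence detection. Read-out is percentage of substrate consumed.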

[7] = target: Tryptophan 2,3-dioxygenase (Homo sapiens) (UniProt P48775); assay: Activity of 10 uM recombinant human TDO assessed as substrate consumption at 100 uM at 37 degC at pH 7.5 after 1 hr by HPLC with fluorescence detection method; in short: as §2

With `CC(N)Cc1c[nH]c2ccccc12` (stereo not given) the Retention_time [1] was 11.1 min.
Work on `N[C@@H](Cc1cn(Cc2cn(CCF)nn2)c2ccccc12)C(=O)O` yielded a Retention_time [1] of 16.4 min.
`CC(N)(Cc1c[nH]c2ccccc12)C(=O)O` (stereo not given) showed a Retention_time [1] of 7 min.
`CC(C)(C)OC(=O)N[C@@H](Cc1c[nH]c2ccccc12)C(=O)O` gave a Retention_time [1] of 5.9 min.
With `CN(C=O)c1ccccc1C(=O)C[C@H](N)C(=O)O` the Retention time [2] was 4.5 min.
Work on `CNc1ccccc1C(=O)C[C@H](N)C(=O)O` yielded a Retention time [2] of 7.4 min.
`NC(CC(=O)c1ccccc1N(C=O)CCF)C(=O)O` (stereo not given) showed a Retention time [3] of 5 min.
With `NC(CC(=O)c1ccccc1NCCF)C(=O)O` (stereo not given) the Retention time [3] was 7.9 min.
Molecule `N[C@@H](CC(=O)c1ccccc1NC=O)C(=O)O` has a Retention time [4] of 4.3 min.
`Nc1ccc(O)cc1C(=O)C[C@H](N)C(=O)O` gave a Retention time [5] of 3.9 min.
With `Nc1ccccc1C(=O)C[C@H](N)C(=O)O` the Retention time [4] was 4.5 min.
`NC(Cc1cn(CCF)c2ccccc12)C(=O)O` (racemic) gave an Activity [6] of 0%, a Retention_time [1] of 9.2 min and an Activity [7] of 2%.
In the case of `Cn1cc(C[C@H](N)C(=O)O)c2ccccc21` [(L)-1-METHYLTRYPTOPHAN], the Activity [6] is reported as 0%, the Retention_time [1] is reported as 9.4 min and the Activity [7] is reported as 3%.
`CC(=O)N[C@@H](Cc1c[nH]c2ccccc12)C(=O)O` [ACETYLTRYPTOPHAN] gave a Retention_time [1] of 7 min.
With `N[C@@H](Cc1c[nH]c2ccc(O)cc12)C(=O)O` [OXITRIPTAN] the Activity [6] was 0%, the Retention_time [1] was 5.1 min and the Activity [7] was 14%.
With `NCCc1c[nH]c2ccccc12` [TRYPTAMINE] the Retention_time [1] was 9 min.
`N[C@@H](Cc1c[nH]c2ccccc12)C(=O)O` [TRYPTOPHAN] showed an Activity [6] of 67%, a Retention_time [1] of 5.4 min and an Activity [7] of 100%.
